According to PMC4152746 (Cell Research, 2014):
Changes are numbered by the printed parent chain. Where a SMILES comes first, the peptide text is derived from it. Where no end group is shown, it is not given here. [ ]: non-standard residue; d: D form. The star is where a group is joined. pY = N[C@@H](Cc1ccc(OP(=O)(O)O)cc1)C(=O)O; Cbz = O=C(OCc1ccccc1)*

Legend:
[1] = test system: HER2 level in HepG2 cells; assay: EGF-induced HER2 degradation with proteasome inhibitor; type: cell-based; conditions: 100 ng/ml EGF
Method in brief: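 HepG2 cells are transfected with control vector or PTPN18, preincubated with MG-132, then exposed to EGF for a time course. HER2 is detected by western blot with a specific antibody and quantified.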

PTPN18 [2] = target: T1, PTPN18 (Homo sapiens, UniProt Q99952); assay: pNPP phosphatase assay; type: biochemical; conditions: PTPN18 versus PTP1B, DMG buffer, 37 °C
T1 sequence (Q99952 6-300): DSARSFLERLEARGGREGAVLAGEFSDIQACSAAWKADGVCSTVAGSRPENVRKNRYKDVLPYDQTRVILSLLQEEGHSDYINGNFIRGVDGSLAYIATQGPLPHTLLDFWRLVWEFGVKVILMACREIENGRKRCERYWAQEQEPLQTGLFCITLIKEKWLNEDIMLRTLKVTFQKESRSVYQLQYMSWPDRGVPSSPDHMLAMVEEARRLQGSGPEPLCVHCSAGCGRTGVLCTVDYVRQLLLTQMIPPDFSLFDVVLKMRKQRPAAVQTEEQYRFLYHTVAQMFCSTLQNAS

PTPN18 [3] = target: T1, PTPN18; assay: PTPN18-catalyzed hydrolysis of pY-containing peptides; type: biochemical; conditions: for Kcat/Km of PTPN18: calculated; for Kcat/Km of PTPN18 / Kcat for PTPN18 catalysis: range over the three peptides, pH 6.5, 37 °C, 10 nM PTPN18
Method in brief: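 Peptide dephosphorylation by the phosphatase, read by two methods: tyrosine fluorescence gain (excitation 280 nm, emission 305 nm) and an end-point inorganic phosphate assay at 620 nm. Conditions were 37 °C in 50 mM 3,3-dimethylglutarate pH 6.5, 1 mM DTT, 1 mM EDTA, ionic strength 0.15 M. Reactions started with enzyme at 10 nM final. Kinetics came from nonlinear least-squares regression.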

[4] = test system: PTPN18 mutants V65A, V65I, P272M; assay: Catalytic activity of PTPN18 pY+1 pocket mutants towards HER2 phospho-peptides; type: biochemical, human; conditions: mutations V65A, V65I and P272M versus wild type
Method in brief: (§1)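 Recombinant PTPN18 (wild type or mutant) hydrolysing pY-containing peptides at 37 °C in 50 mM 3,3-dimethylglutarate, pH 6.5, 1 mM DTT, 1 mM EDTA, ionic strength 0.15 M. Reactions are started by adding enzyme to 10 nM final. Read-out is tyrosine fluorescence (ex 280/em 305 nm) or inorganic-phosphate end-point at 620 nm. Kinetics are fitted by nonlinear least-squares regression.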

[5] = test system: PTPN18 mutants R198A, R198E; assay: Catalytic activity of PTPN18 R198 mutants towards HER2 phospho-peptides; type: biochemical, human; conditions: R198 changed to Ala or Glu versus wild type
Method in brief: as §1

PTPN18 V65A = target: T2, PTPN18 V65A (UniProt Q99952 1-460, V65A); assay: cell-based or functional assay
T2 sequence (looked up): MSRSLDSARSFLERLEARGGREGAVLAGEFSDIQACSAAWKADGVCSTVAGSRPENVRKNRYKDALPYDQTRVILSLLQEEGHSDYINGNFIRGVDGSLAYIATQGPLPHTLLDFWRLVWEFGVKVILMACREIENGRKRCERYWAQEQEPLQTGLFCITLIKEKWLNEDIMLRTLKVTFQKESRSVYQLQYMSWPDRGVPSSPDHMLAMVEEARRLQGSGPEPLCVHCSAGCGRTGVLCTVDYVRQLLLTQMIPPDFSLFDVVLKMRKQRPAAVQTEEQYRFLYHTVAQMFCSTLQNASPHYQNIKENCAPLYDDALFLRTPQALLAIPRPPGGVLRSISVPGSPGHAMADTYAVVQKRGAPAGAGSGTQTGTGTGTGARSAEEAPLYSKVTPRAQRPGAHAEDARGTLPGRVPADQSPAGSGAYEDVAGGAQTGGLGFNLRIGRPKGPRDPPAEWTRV

PTPN18 V65I = target: T3, PTPN18 V65I (UniProt Q99952 1-460, V65I); assay: cell-based or functional assay
T3 sequence (looked up): T2 sequence (looked up) with A65I

PTPN18 P272M = target: T4, PTPN18 P272M (UniProt Q99952 1-460, P272M); assay: cell-based or functional assay
T4 sequence (looked up): T2 sequence (looked up) with A65V, P272M

CC(C)C[C@@H](C=O)NC(=O)[C@H](CC(C)C)NC(=O)[C@H](CC(C)C)NC(=O)OCc1ccccc1 [MG132] (Cbz-Leu-Leu-Leu-aldehyde)
Effect on PTPN18-overexpression-promoted HER2 degradation ([1]; HepG2 cells transfected with PTPN18, 5 μM MG-132 for 16 h): almost abolished | Endogenous HER2 expression level ([1]; HepG2 cells, 5 μM MG-132 preincubated for 16 h): significantly increased

O=[N+]([O-])c1ccc(OP(=O)(O)O)cc1 [pNPP, para-nitrophenyl phosphate]
Kcat/Km of PTPN18 lower than that of PTP1B (PTPN18 [2]): 2000 fold

Ac-ENPE pY^1196 LTPQ-NH2 [HER2 pY^1196]
Kcat/Km of PTPN18 relative to its Kcat/Km towards HER2 pY^1248 (PTPN18 [3]): approximately half | Kcat/Km of PTPN18 (PTPN18 [3]): 400000 to 800000 M⁻¹ s⁻¹ | Kcat for PTPN18 catalysis (PTPN18 [3]): 4 to 11.2 s⁻¹ | Decrease of PTPN18 activity towards the peptide by mutation [4]: > 2 fold

Ac-ENPEpY^1248 LGLD-NH2 [HER2 pY^1248]
Decrease of PTPN18 activity towards the peptide by mutation [5]: 2-3 fold | Kcat/Km of PTPN18 (PTPN18 [3]): 400000 to 800000 M⁻¹ s⁻¹ | Kcat for PTPN18 catalysis (PTPN18 [3]): 4 to 11.2 s⁻¹ | Decrease of PTPN18 activity towards the peptide by mutation [4]: > 2 fold

HER2 pY^1221pY^1222: HER2 doubly phosphorylated Y1221/Y1222 site phospho-peptide (FDNL[pY][pY]WDQD)
PTPN18 activity towards the peptide (in words) (PTPN18 [3]): very weak activity

PLQRpY^1112 SEDP [HER2 pY^1112]
Decrease of PTPN18 activity towards the peptide by mutation [5]: 2-3 fold | Kcat/Km of PTPN18 (PTPN18 [3]): 400000 to 800000 M⁻¹ s⁻¹ | Kcat for PTPN18 catalysis (PTPN18 [3]): 4 to 11.2 s⁻¹

B1: HER2 pY1248 phospho-peptide (Ac-ENPEpY1248LGLD-NH2) (peptide)
peptide: Ac-ENPE[pY]LGLD-NH2
SMILES: CC(=O)N[C@@H](CCC(=O)O)C(=O)N[C@@H](CC(N)=O)C(=O)N1CCC[C@H]1C(=O)N[C@@H](CCC(=O)O)C(=O)N[C@@H](Cc1ccc(OP(=O)(O)O)cc1)C(=O)N[C@@H](CC(C)C)C(=O)NCC(=O)N[C@@H](CC(C)C)C(=O)N[C@@H](CC(=O)O)C(N)=O
decrease of PTPN18 activity towards the peptide (Figure 6B) (PTPN18 V65A): > 2 fold | decrease of PTPN18 activity towards the peptide (Figure 6B) (PTPN18 V65I): > 2 fold | decrease of PTPN18 activity towards the peptide (Figure 6B) (PTPN18 P272M): > 2 fold

B2: HER2 pY1196 phospho-peptide (Ac-ENPEpY1196LTPQ-NH2) (peptide)
peptide: Ac-ENPE[pY]LTPQ-NH2
SMILES: CC(=O)N[C@@H](CCC(=O)O)C(=O)N[C@@H](CC(N)=O)C(=O)N1CCC[C@H]1C(=O)N[C@@H](CCC(=O)O)C(=O)N[C@@H](Cc1ccc(OP(=O)(O)O)cc1)C(=O)N[C@@H](CC(C)C)C(=O)N[C@H](C(=O)N1CCC[C@H]1C(=O)N[C@@H](CCC(N)=O)C(N)=O)[C@@H](C)O
decrease of PTPN18 activity towards the peptide (Figure 6B) (PTPN18 V65A): > 2 fold | decrease of PTPN18 activity towards the peptide (Figure 6B) (PTPN18 V65I): > 2 fold | decrease of PTPN18 activity towards the peptide (Figure 6B) (PTPN18 P272M): > 2 fold
